# Active and inactive are the calls of the source. The calls are words filed in the database; no cut-off is given here.
# How the values were obtained:
# [1] = tested on: Leishmania donovani; experiment: Antileishmanial activity against Leishmania donovani (MHOM/ET/67/L82) amastigotes after 72 hrs; type: functional, organism-based; details: MHOM/ET/67/L82, 72 h
# [2] = biological target: T1, Fatty acid synthase (Plasmodium falciparum) (UniProt Q965D7); experiment: Inhibition of Plasmodium falciparum recombinant FabZ at 20 ug/mL by spectrophotometric analysis
# T1 sequence (whole entry): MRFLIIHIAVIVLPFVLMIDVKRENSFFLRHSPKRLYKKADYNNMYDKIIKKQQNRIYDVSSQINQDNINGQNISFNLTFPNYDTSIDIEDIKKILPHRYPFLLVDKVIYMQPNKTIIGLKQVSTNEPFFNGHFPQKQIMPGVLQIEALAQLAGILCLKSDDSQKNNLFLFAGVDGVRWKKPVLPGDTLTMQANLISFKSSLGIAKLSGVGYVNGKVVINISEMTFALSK
# [3] = Inhibition of Plasmodium falciparum recombinant FabI at 20 ug/mL by spectrophotometric analysis
# [4] = biological target: T2, 3-oxoacyl-acyl-carrier protein reductase (Plasmodium falciparum) (UniProt Q965D6); experiment: Inhibition of Plasmodium falciparum recombinant FabG at 20 ug/mL by spectrophotometric analysis
# T2 sequence (whole entry): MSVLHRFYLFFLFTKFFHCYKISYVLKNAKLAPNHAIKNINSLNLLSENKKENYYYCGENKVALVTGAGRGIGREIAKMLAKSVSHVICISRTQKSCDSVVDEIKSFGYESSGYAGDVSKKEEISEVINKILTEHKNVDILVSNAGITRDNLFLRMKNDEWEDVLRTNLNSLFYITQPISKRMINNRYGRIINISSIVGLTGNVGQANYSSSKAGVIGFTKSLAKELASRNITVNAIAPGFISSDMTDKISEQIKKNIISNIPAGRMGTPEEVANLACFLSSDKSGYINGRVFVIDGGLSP
# [5] = tested on: Trypanosoma cruzi; experiment: Trypanocidal activity against trypomastigote form of Trypanosoma cruzi Tulahuen infected in rat L6 cells after 96 hrs; type: functional, organism-based; details: L6, 96 h
# How it was run: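 L6 cells seeded at 2000 per well in RPMI 1640 with 10% FBS, 2 mM L-glutamine; after 24 h, 5000 trypomastigotes of the LacZ-expressing C2C4 line added. After 48 h, medium replaced with seven 3-fold dilutions (90–0.12 µg/mL) for 96 h.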
# [6] = tested on: Plasmodium falciparum; experiment: Antimalarial activity against chloroquine and pyrimethamine-resistant Plasmodium falciparum K1 assessed as inhibition of [3H]hypoxanthine incorporation after 48 hrs by scintillation counting; type: functional, organism-based
# How it was run: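 K1 strain (chloroquine- and pyrimethamine-resistant) cultured in RPMI 1640 with 5% Albumax II, 0.2% w/v glucose, 0.03% L-glutamine. Two-fold dilution series from DMSO stocks, final DMSO ≤0.25%. 48 h at 37 °C, then 0.1 µCi [3H]-hypoxanthine added and incubated 24 h more. Freeze-stopped at -80 °C, harvested onto glass fiber filters, scintillation counted. IC50 calculated. Chloroquine as standard.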
# [7] = tested on: L6; experiment: Cytotoxicity against rat L6 cells after 72 hrs by Alamar blue assay; type: cell-based; details: l6, 72 h
# How it was run: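 4 × 10^4 L6 cells per well in RPMI 1640 with 10% FBS and L-glutamine, exposed 72 h to seven 3-fold dilutions (90–0.12 µg/mL). Resazurin (Alamar Blue) added for 2 h, fluorescence read at ex 536/em 588 nm.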
# [8] = tested on: Trypanosoma brucei rhodesiense; experiment: Trypanocidal activity against Trypanosoma brucei rhodesiense STIB 900 after 72 hrs; type: functional, organism-based; details: STIB 900, 72 h
# How it was run: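 Bloodstream forms (10^4 per well) in MEM with 25 mM HEPES, extra glucose, non-essential amino acids, 2-mercaptoethanol, pyruvate and 15% heat-inactivated horse serum; seven 3-fold dilutions from 90 to 0.12 µg/mL, 72 h at 37 °C, 5% CO2. Resazurin added for 2–4 h, fluorescence at ex 536/em 588 nm; melarsoprol as standard.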
Compound,IC50 [1] [µM],Activity [2],Activity [3],Activity [4],IC50 [5] [µM],IC50 [6] [µM],Activity [7] [µM],IC50 [8] [µM]
C=C(C(=O)C[C@@H](C)C1=C(O)C(=O)[C@@H]2C3=C(CC[C@]12C)[C@@]1(C)CC[C@H](O[C@@H]2O[C@H](C(=O)OC)[C@@H](O)[C@H](O[C@@H]4OC[C@@H](O)[C@H](O)[C@H]4O)[C@H]2O)C[C@@H]1CC3)C(C)C [METHYL ESTER PANDAROSIDE E],41.3,inactive,inactive,inactive,61.9,5.9,76.9,14.3
CC[C@@H](C(=O)C[C@@H](C)C1=C(O)C(=O)[C@@H]2[C@@H]3CC[C@H]4C[C@@H](O[C@@H]5O[C@H](C(=O)OC)[C@@H](O)[C@H](O[C@@H]6OC[C@@H](O)[C@H](O)[C@H]6O)[C@H]5O)CC[C@]4(C)[C@H]3CC[C@]12C)C(C)C [METHYL ESTER PANDAROSIDE H],16.5,inactive,inactive,inactive,36.1,10.2,43.3,19.9
CC[C@@H](C(=O)C[C@@H](C)C1=C(O)C(=O)[C@@H]2[C@@H]3CC[C@H]4C[C@@H](O[C@@H]5O[C@H](C(=O)O)[C@@H](O)[C@H](O)[C@H]5O[C@@H]5O[C@H](CO)[C@@H](O)[C@H](O)[C@H]5O)CC[C@]4(C)[C@H]3CC[C@]12C)C(C)C [PANDAROSIDE A],19.7,inactive,inactive,inactive,52.2,17.6,48.9,9.1
C=C(C(=O)C[C@@H](C)C1=C(O)C(=O)[C@@H]2C3=C(CC[C@]12C)[C@@]1(C)CC[C@H](O[C@@H]2O[C@H](C(=O)O)[C@@H](O)[C@H](O[C@@H]4OC[C@@H](O)[C@H](O)[C@H]4O)[C@H]2O)C[C@@H]1CC3)C(C)C [PANDAROSIDE E],15.9,inactive,inactive,inactive,71.6,13.8,40.9,9.4
CC(C)[C@@H](C)C(=O)C[C@@H](C)C1=C(O)C(=O)[C@@H]2C3=C(CC[C@]12C)[C@@]1(C)CC[C@H](O[C@@H]2O[C@H](C(=O)O)[C@@H](O)[C@H](O[C@@H]4OC[C@@H](O)[C@H](O)[C@H]4O)[C@H]2O)C[C@@H]1CC3 [PANDAROSIDE F],4.3,inactive,inactive,inactive,20.3,5.7,10.8,2.4
CC[C@@H](C(=O)C[C@@H](C)C1=C(O)C(=O)[C@@H]2[C@@H]3CC[C@H]4C[C@@H](O[C@@H]5O[C@H](C(=O)O)[C@@H](O[C@H]6O[C@H](C)[C@@H](O)[C@H](O)[C@@H]6O)[C@H](O)[C@H]5O)CC[C@]4(C)[C@H]3CC[C@]12C)C(C)C [PANDAROSIDE I],36,inactive,inactive,inactive,70.8,> 25,> 120,19.2
CC(C)CC(=O)C[C@@H](C)C1=C(O)C(=O)[C@@H]2[C@@H]3CC[C@H]4C[C@@H](O[C@@H]5O[C@H](C(=O)O)[C@@H](O)[C@H](O)[C@H]5O)CC[C@]4(C)[C@H]3CC[C@]12C [PANDAROSIDE D],31,inactive,inactive,inactive,80.8,13.5,96.6,15.3
CC[C@@H](C(=O)C[C@@H](C)C1=C(O)C(=O)[C@@H]2[C@@H]3CC[C@H]4C[C@@H](O[C@@H]5O[C@H](C(=O)O)[C@@H](O)[C@H](O[C@@H]6OC[C@@H](O)[C@H](O)[C@H]6O)[C@H]5O)CC[C@]4(C)[C@H]3CC[C@]12C)C(C)C [PANDAROSIDE H],46.7,inactive,inactive,inactive,> 120,22.8,> 120,68.4
O=C(Cn1ccnc1[N+](=O)[O-])NCc1ccccc1 [BENZNIDAZOLE],–,–,–,–,2.64,–,–,–
CC[C@@H](C(=O)C[C@@H](C)C1=C(O)C(=O)[C@@H]2[C@@H]3CC[C@H]4C[C@@H](O[C@@H]5O[C@H](C(=O)O)[C@@H](O)[C@H](O)[C@H]5O)CC[C@]4(C)[C@H]3CC[C@]12C)C(C)C,–,inactive,inactive,inactive,–,–,–,–
COc1cc([C@@H]2c3cc4c(cc3[C@H](O)[C@H]3COC(=O)[C@H]23)OCO4)cc(OC)c1OC [PODOFILOX],–,–,–,–,–,–,0.012,–
COC(=O)[C@H]1O[C@@H](O[C@H]2CC[C@@]3(C)[C@@H](CC[C@H]4[C@H]5C(=O)C(O)=C([C@H](C)CC(=O)CC(C)C)[C@@]5(C)CC[C@@H]43)C2)[C@H](O[C@@H]2O[C@H](CO)[C@@H](O)[C@H](O)[C@H]2O)[C@@H](O)[C@@H]1O [METHYL ESTER PANDAROSIDE C],44.2,inactive,inactive,inactive,100,> 25,> 120,61.4
CC[C@@H](C(=O)C[C@@H](C)C1=C(O)C(=O)[C@@H]2[C@@H]3CC[C@H]4C[C@@H](O[C@@H]5O[C@H](C(=O)OC)[C@@H](O[C@H]6O[C@H](C)[C@@H](O)[C@H](O)[C@@H]6O)[C@H](O)[C@H]5O)CC[C@]4(C)[C@H]3CC[C@]12C)C(C)C [METHYL ESTER PANDAROSIDE I],28.7,inactive,inactive,inactive,21.7,13,59.6,27.2
CC[C@@H](C(=O)C[C@@H](C)C1=C(O)C(=O)[C@@H]2C3=CC[C@H]4C[C@@H](O[C@@H]5O[C@H](C(=O)O)[C@@H](O)[C@H](O[C@@H]6OC[C@@H](O)[C@H](O)[C@H]6O)[C@H]5O)CC[C@]4(C)[C@H]3CC[C@]12C)C(C)C [PANDAROSIDE G],1.3,inactive,inactive,inactive,9.7,2.5,5.4,0.8
COC(=O)[C@H]1O[C@@H](O[C@H]2CC[C@]3(C)C4=C(CC[C@H]3C2)[C@H]2C(=O)C(O)=C([C@H](C)CC(=O)[C@H](C)C(C)C)[C@@]2(C)CC4)[C@H](O)[C@@H](O[C@@H]2OC[C@@H](O)[C@H](O)[C@H]2O)[C@@H]1O [METHYL ESTER PANDAROSIDE F],26.8,inactive,inactive,inactive,25.1,9.9,42.1,54.4
CC[C@@H](C(=O)C[C@@H](C)C1=C(O)C(=O)[C@@H]2[C@@H]3CC[C@H]4C[C@@H](O[C@@H]5O[C@H](C(=O)OC)[C@@H](O)[C@H](O)[C@H]5O[C@@H]5O[C@H](CO)[C@@H](O)[C@H](O)[C@H]5O)CC[C@]4(C)[C@H]3CC[C@]12C)C(C)C [METHYL ESTER PANDAROSIDE A],66.3,inactive,inactive,inactive,> 120,> 25,> 120,114
